Laboratory results from ChEMBL document CHEMBL3112517, “Identification of dihydrostilbenes in Pholidota chinensis as a new scaffold for GABAA receptor modulators” (Bioorg Med Chem, 2014).
pEC50: −log10 of the molar value. The source made the active and inactive calls. The calls are words filed in the database; no cut-off is given here.

Assays:
Rattus norvegicus [1] = organism: Rattus norvegicus; experiment: Allosteric modulation of rat GABAA alpha1beta2gamma2S receptor expressed in Xenopus laevis oocytes assessed as potentiation of GABA-induced chloride ion current at holding potential -70 mV at 100 uM by two-microelectrode voltage clamp assay relative to GABA-treated control; format: cell-based
How it was run: (§1)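 Stage V–VI Xenopus laevis oocytes were injected with 50 nL of rat α1, β2 and γ2S cRNA mixed 1:1:10 (about 300–3000 pg/nL per subunit), stored at 18 °C in ND96, and recorded on days 1–5. Two-electrode clamp was at −70 mV in pH 7.4 HEPES bath. Compound was applied by fast perfusion with GABA EC3–10, in 1% DMSO final. Enhancement = I(GABA+Comp)/IGABA − 1.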

Rattus norvegicus [2] = organism: Rattus norvegicus; experiment: (§2) Allosteric modulation of rat GABAA alpha1beta2gamma2S receptor expressed in Xenopus laevis oocytes assessed as potentiation of EC3 to 10 GABA-induced chloride ion current at holding potential -70 mV by two-microelectrode voltage clamp assay; format: cell-based; how it was run: as §1
[3] = as §2; format: cell-based; how it was run: as §1
[4] = biological target: GABA A receptor alpha-3/beta-2/gamma-2 (Homo sapiens) (UniProt P47870+P18507+P34903); experiment: Modulation of GABAA alpha3beta2gamma2S receptor (unknown origin) expressed in Xenopus laevis oocytes assessed as potentiation of EC3 to 10 GABA-induced chloride ion current at holding potential -70 mV at 1 to 300 uM by two-microelectrode voltage clamp assay relative to GABA-treated control; format: cell-based
Rattus norvegicus [5] = organism: Rattus norvegicus; experiment: Allosteric modulation of rat GABAA alpha1beta2gamma2S receptor expressed in Xenopus laevis oocytes assessed as potentiation of EC3 to 10 GABA-induced chloride ion current at holding potential -70 mV at 1 to 300 uM by two-microelectrode voltage clamp assay relative to GABA-treated control; format: cell-based; how it was run: as §1
Homo sapiens [6] = organism: Homo sapiens; experiment: Modulation of GABAA alpha4beta2gamma2S receptor (unknown origin) expressed in Xenopus laevis oocytes assessed as potentiation of EC3 to 10 GABA-induced chloride ion current at holding potential -70 mV at 1 to 300 uM by two-microelectrode voltage clamp assay relative to GABA-treated control; format: cell-based
[7] = (§3) Potency index, ratio of compound activity for modulation of rat GABAA alpha1beta2gamma2S receptor assessed as EC3 to 10 GABA-induced chloride ion current to triazolam activity for modulation of GABAA alpha1beta2gamma2S receptor (unknown origin) assessed as potentiation of EC5 to 10 GABA-induced chloride ion current
[8] = Modulation of GABAA alpha5beta2gamma2S receptor (unknown origin) expressed in Xenopus laevis oocytes assessed as potentiation of EC3 to 10 GABA-induced chloride ion current at holding potential -70 mV by two-microelectrode voltage clamp assay; format: cell-based; settings: Homo sapiens
Rattus norvegicus [9] = organism: Rattus norvegicus; experiment: Agonist activity rat GABAA alpha1beta2gamma2S receptor expressed in Xenopus laevis oocytes assessed as potentiation of GABA-induced chloride ion current at holding potential -70 mV at <100 uM compound treated prior to GABA challenge by two-microelectrode voltage clamp assay; format: cell-based
Homo sapiens [10] = organism: Homo sapiens; experiment: Modulation of GABAA alpha5beta2gamma2S receptor (unknown origin) expressed in Xenopus laevis oocytes assessed as potentiation of EC3 to 10 GABA-induced chloride ion current at holding potential -70 mV at 1 to 300 uM by two-microelectrode voltage clamp assay relative to GABA-treated control; format: cell-based
[11] = biological target: T1, GABA A receptor alpha-2/beta-2/gamma-2 (Homo sapiens, UniProt P18507+P47869+P47870); experiment: Modulation of GABAA alpha2beta2gamma2S receptor (unknown origin) expressed in Xenopus laevis oocytes assessed as potentiation of EC3 to 10 GABA-induced chloride ion current at holding potential -70 mV by two-microelectrode voltage clamp assay; format: cell-based
T1 sequence (P47870 whole entry): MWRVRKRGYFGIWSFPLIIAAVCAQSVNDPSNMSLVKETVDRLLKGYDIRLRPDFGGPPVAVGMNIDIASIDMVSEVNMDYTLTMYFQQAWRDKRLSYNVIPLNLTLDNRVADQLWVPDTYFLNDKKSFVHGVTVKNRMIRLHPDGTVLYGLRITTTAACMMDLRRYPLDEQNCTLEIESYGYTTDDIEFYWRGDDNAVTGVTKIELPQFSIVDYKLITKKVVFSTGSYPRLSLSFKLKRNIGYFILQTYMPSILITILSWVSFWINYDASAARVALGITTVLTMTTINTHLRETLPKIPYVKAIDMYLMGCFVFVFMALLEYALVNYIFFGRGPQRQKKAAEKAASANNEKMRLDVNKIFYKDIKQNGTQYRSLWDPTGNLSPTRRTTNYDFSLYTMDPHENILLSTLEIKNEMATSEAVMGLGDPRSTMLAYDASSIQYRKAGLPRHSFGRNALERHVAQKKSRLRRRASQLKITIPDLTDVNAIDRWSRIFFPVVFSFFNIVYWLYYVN
T1 sequence (P18507 whole entry): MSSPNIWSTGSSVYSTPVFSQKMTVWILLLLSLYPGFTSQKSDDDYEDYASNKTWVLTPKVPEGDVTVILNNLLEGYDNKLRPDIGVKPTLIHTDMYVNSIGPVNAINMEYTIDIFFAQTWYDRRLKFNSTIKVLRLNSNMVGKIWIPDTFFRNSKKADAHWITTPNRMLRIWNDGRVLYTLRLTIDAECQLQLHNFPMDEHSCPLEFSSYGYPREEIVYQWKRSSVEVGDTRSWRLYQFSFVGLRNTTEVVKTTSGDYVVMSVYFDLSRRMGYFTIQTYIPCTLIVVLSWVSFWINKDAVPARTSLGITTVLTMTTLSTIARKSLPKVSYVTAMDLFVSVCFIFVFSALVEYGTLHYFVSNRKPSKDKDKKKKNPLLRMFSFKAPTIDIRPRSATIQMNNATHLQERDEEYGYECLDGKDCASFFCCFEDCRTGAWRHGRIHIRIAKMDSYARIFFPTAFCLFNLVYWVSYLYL
T1 sequence (P47869 whole entry): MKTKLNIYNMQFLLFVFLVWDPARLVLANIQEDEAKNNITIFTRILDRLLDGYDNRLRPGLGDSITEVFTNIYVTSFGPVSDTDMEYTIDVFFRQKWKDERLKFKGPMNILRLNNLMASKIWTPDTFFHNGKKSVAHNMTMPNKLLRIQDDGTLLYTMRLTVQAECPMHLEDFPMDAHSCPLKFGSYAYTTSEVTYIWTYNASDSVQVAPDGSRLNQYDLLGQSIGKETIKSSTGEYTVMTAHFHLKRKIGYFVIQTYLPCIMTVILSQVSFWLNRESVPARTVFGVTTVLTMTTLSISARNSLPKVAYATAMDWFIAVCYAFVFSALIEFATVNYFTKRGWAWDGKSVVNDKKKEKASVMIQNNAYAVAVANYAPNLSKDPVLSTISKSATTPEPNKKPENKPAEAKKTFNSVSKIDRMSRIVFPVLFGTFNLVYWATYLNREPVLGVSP

[12] = as §3, with “midazolam” for “triazolam”
[13] = Modulation of GABAA alpha1beta1gamma2S receptor (unknown origin) expressed in Xenopus laevis oocytes assessed as potentiation of EC3 to 10 GABA-induced chloride ion current at holding potential -70 mV by two-microelectrode voltage clamp assay; format: cell-based; settings: Homo sapiens

With `COc1cc(O)cc(CCc2cccc(O)c2)c1` [BATATASIN III] the Activity (Rattus norvegicus [1]) was 628%, the Activity (Rattus norvegicus [2]) was “Dose-dependent effect” and the pEC50 [3] was 4.28. It also gave an Imax [4] of 1690%, an Imax (Rattus norvegicus [5]) of 1510% and an Imax (Homo sapiens [6]) of 1590%. For the same compound, the Ratio [7] was 4, the pEC50 [8] was 4.33 and the Activity (Rattus norvegicus [9]) was “inactive”. The Imax (Homo sapiens [10]) was 1380%, the pEC50 [11] was 4.09 and the Ratio [12] was 4. The pEC50 [13] was 4.18.
